Assay results as given in ChEMBL document CHEMBL2331206, “Genomics-guided discovery of thailanstatins A, B, and C As pre-mRNA splicing inhibitors and antiproliferative agents from Burkholderia thailandensis MSMB43” (J Nat Prod, 2013).

Experiments:
[1] = test system: HEK293; experiment: Inhibition of Pre-mRNA splicing in human HEK293 cells using biotin-labeled Ad2 pre-mRNA by exonjunction complex (EJC) immunoprecipitation assay
[2] = test system: MDA-MB-231; experiment: Antiproliferative activity against human MDA-MB-231 cells assessed as growth inhibition measured after 48 hrs by MTT assay; type: functional; conditions: MDA-MB-231, 48 h
How it was run: (§1)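 Cells seeded at 10,000 or 15,000 per well, incubated overnight at 37 °C, then exposed to serial three-fold dilutions of compound (10 mM DMSO stocks) for 48 h at 37 °C. MTT added for 4 h at 37 °C, absorbance read at 570 and 690 nm. Viability = 100×(T−T0)/(C−T0) versus vehicle. Triplicate wells; GI50 from log concentration versus normalized viability.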

[3] = Antiproliferative activity against human NCI-H232A cells assessed as growth inhibition measured after 48 hrs by MTT assay; type: functional
How it was run: as §1

[4] = test system: HEK293; experiment: Inhibition of Pre-mRNA splicing in human HEK293 cells using p32-labeled CDC14-15 pre-mRNA by exonjunction complex (EJC) immunoprecipitation assay; type: functional, cell-based
[5] = Stability of the compound in phosphate buffer assessed as compound remaining after 8 to 78 hrs at pH 7.4 at 37 degC by HPLC; type: physicochemical
How it was run: (§2)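 Compound (10 µL of 10 mM DMSO stock) added to 10 mL phosphate buffer pH 7.4 containing benzoic acid and DMSO, sealed and held at 37 °C. Samples (20 µL) analysed by reverse-phase C18 HPLC at multiple time points; half-life determined from remaining compound.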

[6] = test system: DU-145; experiment: Antiproliferative activity against human DU145 cells assessed as growth inhibition measured after 48 hrs by MTT assay; type: functional; conditions: DU-145, 48 h
How it was run: as §1

[7] = Stability of the compound in phosphate buffer at pH 7.4 at 37 degC by HPLC; type: physicochemical
How it was run: as §2

[8] = test system: SK-OV-3; experiment: Antiproliferative activity against human SKOV3 cells assessed as growth inhibition measured after 48 hrs by MTT assay; type: functional; conditions: SK-OV-3, 48 h
How it was run: as §1

[9] = Stability of the compound in phosphate buffer at pH 7 at 37 degC by HPLC; type: physicochemical

Row | Structure (SMILES) | IC50 [1] [nM] | GI50 [2] [nM] | GI50 [3] [nM] | inhibition [4] | Stability [5] [%] | GI50 [6] [nM] | half-life [7] [h] | GI50 [8] [nM] | half-life [9] [h]
1 | CC(=O)O[C@@H](C)/C=C\C(=O)N[C@@H]1C[C@H](C)[C@H](C/C=C(C)/C=C/[C@H]2O[C@](C)(O)C[C@@]3(CO3)[C@@H]2O)O[C@@H]1C | 580 | 2.1 | 1.94 | Dose-dependent effect | 38 | 1.05 | 8 | 1.06 | 4
2 | CC(=O)O[C@@H](C)/C=C\C(=O)N[C@@H]1C[C@H](C)[C@H](C/C=C(C)/C=C/[C@H]2O[C@H](CC(=O)O)C[C@@]3(CO3)[C@@H]2O)O[C@@H]1C [THAILANSTATIN A] | 650 | 2.58 | 2.26 |  | 65 | 1.11 | > 78 | 2.69 | 
3 | CC(=O)O[C@@H](C)/C=C\C(=O)N[C@@H]1C[C@H](C)[C@H](C/C=C(C)/C=C/[C@H]2O[C@H](CC(=O)O)C[C@@](O)(CCl)[C@@H]2O)O[C@@H]1C [THAILANSTATIN B] | 6180 | 6.22 | 2.5 |  |  | 3 | 19 | 4.94 | 
4 | CC(/C=C/[C@H]1O[C@H](CC(=O)O)C[C@@](O)(CCl)[C@@H]1O)=C\C[C@@H]1O[C@H](C)[C@H](NC(=O)/C=C\[C@H](C)OC(=O)C(C)C)C[C@@H]1C [THAILANSTATIN C] | 6840 | 8.82 | 3.67 |  |  | 2.98 | 25 | 5.57 | 
